Values after ≈ are worked out from the molar mass of the structure shown.

Among the data in ChEMBL document CHEMBL3576834, “Antipodal crambescin A2 homologues from the marine sponge Pseudaxinella reticulata. Antifungal structure-activity relationships” (2015) are MIC50, MIC90 and zone of inhibition values, retold here.

The subject of one assay is Pichia kudriavzevii. Put plainly: Antifungal activity against Candida krusei after 48 hrs by microbroth dilution method. The class given is functional. In short, it runs like this:
(§1)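 Microbroth dilution in Antibiotic Medium #3. Test agent in DMSO serially diluted 2-fold across 12 wells. Overnight yeast cultures diluted to OD 0.01−0.02 and added to the wells, final volume 200 μL. Incubated at 35 °C for 48 h, then growth read as OD at 600 nm.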
On the technique in general: Broth dilution looks for growth in wells or tubes with falling amounts of substance.

The subject of another assay is Candida albicans. Description: Antifungal activity against Candida albicans ATCC 14503 after 48 hrs by microbroth dilution method. As to conditions: ATCC 14503, 48 h. The class given is functional. An outline of the steps: as §1
The next assay deals with Nakaseomyces glabratus. Description: Antifungal activity against Candida glabrata after 48 hrs by microbroth dilution method. The format is functional. An outline of the steps: as §1
The subject of the next assay is Cryptococcus gattii. Put plainly: Antifungal activity against Cryptococcus neoformans var. gattii after 48 hrs by microbroth dilution method. The format is functional, Cryptococcus bacillisporus. An outline of the steps:
as §1

For the next assay, the system named is Staphylococcus aureus. Description: Antibacterial activity against Staphylococcus aureus at 80 ug by disk diffusion method. The class given is functional. As to conditions: read-out: IZ. (In general: In agar diffusion tests the substance spreads into inoculated agar from a disc or well.)

What is called MIC50 is the lowest concentration that inhibits either 50% of growth or 50% of the strains tested, depending on the study. Lower therefore signals greater potency. For orientation: MIC90 means the lowest concentration that inhibits either 90% of growth or 90% of the strains tested, depending on the study. A lower MIC90 goes with higher susceptibility. For the compound `CCCCCCCCC[C@H]1NC(=N)N2CCCC2=C1C(=O)OCCCCNC(=N)N`, the MIC50 came out at 11 µM (≈ 4.63 µg/mL) against Pichia kudriavzevii, 11 µM (≈ 4.63 µg/mL) in the assay with Candida albicans, 6.1 µM (≈ 2.57 µg/mL) in the assay on Nakaseomyces glabratus and 1.1 µM (≈ 0.463 µg/mL) in the assay with Cryptococcus gattii. Moreover, the MIC90 in the assay on Pichia kudriavzevii worked out at 24 µM (≈ 10.1 µg/mL); with Candida albicans, 22 µM (≈ 9.25 µg/mL); against Nakaseomyces glabratus, 27 µM (≈ 11.4 µg/mL); against Cryptococcus gattii, 2.6 µM (≈ 1.09 µg/mL).

As for `CCCCCCC[C@H]1NC(=N)N2CCCC2=C1C(=O)OCCCCNC(=N)N`, the MIC50 stood at 22 µM (≈ 8.64 µg/mL) against Candida albicans and 1.2 µM (≈ 0.471 µg/mL) in the assay on Cryptococcus gattii. For the same compound, the MIC90 amounted to 32 µM (≈ 12.6 µg/mL) with Candida albicans and 2.3 µM (≈ 0.903 µg/mL) against Cryptococcus gattii.

Regarding `CCCCC[C@H]1NC(=N)N2CCCC2=C1C(=O)OCCCCNC(=N)N`, the zone of inhibition at 80 µg/disc in the assay with Staphylococcus aureus turned out to be 8 mm. Moreover, the MIC50 stood at 34 µM (≈ 12.4 µg/mL) against Pichia kudriavzevii, 39 µM (≈ 14.2 µg/mL) against Candida albicans, 17 µM (≈ 6.2 µg/mL) in the assay with Nakaseomyces glabratus and 2.5 µM (≈ 0.911 µg/mL) against Cryptococcus gattii. The MIC90 worked out at 59 µM (≈ 21.5 µg/mL) against Pichia kudriavzevii, 49 µM (≈ 17.9 µg/mL) in the assay on Candida albicans, 41 µM (≈ 14.9 µg/mL) against Nakaseomyces glabratus and 4.9 µM (≈ 1.79 µg/mL) in the assay with Cryptococcus gattii.

As for `CCCCCCCC[C@H]1NC(=N)N2CCCC2=C1C(=O)OCCCCNC(=N)N`, the MIC50 in the assay on Candida albicans was found to be 14 µM (≈ 5.69 µg/mL); against Cryptococcus gattii, 0.85 µM (≈ 0.346 µg/mL). For the same compound, the MIC90 against Candida albicans came out at 26 µM (≈ 10.6 µg/mL); against Cryptococcus gattii it was 2.2 µM (≈ 0.894 µg/mL).

`C[C@@H]1[C@H](O)[C@@H](C)/C=C/C=C/C=C/C=C/C=C/C=C/C=C/[C@H](O[C@@H]2O[C@H](C)[C@@H](O)[C@H](N)[C@@H]2O)C[C@@H]2O[C@](O)(C[C@@H](O)C[C@@H](O)[C@H](O)CC[C@@H](O)C[C@@H](O)CC(=O)O[C@H]1C)C[C@H](O)[C@H]2C(=O)O` [AMPHOTERICIN B]: the MIC50 in the assay with Pichia kudriavzevii was 0.17 µM (≈ 0.157 µg/mL); against Candida albicans, 0.037 µM (≈ 0.0342 µg/mL); in the assay on Nakaseomyces glabratus it was 0.098 µM (≈ 0.0906 µg/mL); against Cryptococcus gattii, 0.055 µM (≈ 0.0508 µg/mL). Also, the MIC90 against Pichia kudriavzevii came out at 0.23 µM (≈ 0.213 µg/mL); against Candida albicans it was 0.29 µM (≈ 0.268 µg/mL); against Nakaseomyces glabratus, 0.25 µM (≈ 0.231 µg/mL); against Cryptococcus gattii, 0.12 µM (≈ 0.111 µg/mL).
